# Screening results (PubChem BioAssay)
# OX1R antag-1 = antagonists of human orexin 1 receptor (OX1R). Orexin/Hypocretin receptor type 1 (Homo sapiens), O43613. OX1R-expressing cells, FRET antagonist read-out. inhibition, % at 6.6 µM. 330,000 tested, 1.8% active; in the data active = inhibition mostly above about 38%, no sharp cut-off; inactive = mostly below about 40%
# OXTR agonist = human OXTR agonists, primary screen, fluorescence, CHO-OTR cells, Fluo-8 calcium | Oxytocin receptor (Homo sapiens), P30559 | Fluo-8 calcium fluorescence; normalized: DMSO 0%, oxytocin 100% | activation, % at 3 µM | 320,000 tested, 0.32% active;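 active = activation above the mean of all tested compounds plus 3 SD, cutoff set per screening run, cut at about 20% in these data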;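 also: peak over basal fluorescence ratio from a 100 s FLIPR kinetic read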
# Target sequence (P30559 whole entry, looked up): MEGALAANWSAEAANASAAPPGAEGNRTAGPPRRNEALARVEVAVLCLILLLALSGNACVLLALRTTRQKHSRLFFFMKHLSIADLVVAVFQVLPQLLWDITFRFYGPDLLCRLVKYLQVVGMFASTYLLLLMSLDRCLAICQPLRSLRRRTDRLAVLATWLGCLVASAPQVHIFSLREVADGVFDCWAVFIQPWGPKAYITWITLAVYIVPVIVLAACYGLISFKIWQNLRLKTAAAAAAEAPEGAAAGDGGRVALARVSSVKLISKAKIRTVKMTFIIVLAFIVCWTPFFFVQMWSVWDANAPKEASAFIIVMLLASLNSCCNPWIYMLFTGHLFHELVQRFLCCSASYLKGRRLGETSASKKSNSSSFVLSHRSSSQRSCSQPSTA
# OXTR potentiator = human OXTR potentiators, primary screen, fluorescence, CHO-OTR cells, Fluo-8 calcium. AID 2445, 2010. Fluo-8 calcium fluorescence, potentiator mode; 0% = oxytocin EC15, 100% = EC100. 320,000 tested, 0.061% active. activation, % at 3 µM. Oxytocin receptor (Homo sapiens), P30559;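 active = activation above that plate's cutoff, the mean activation of tested compounds plus 3 SD, cut at about 6.6% in these data, passing the limit was not always enough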
#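 Assay system: CHO cell line stably expressing human OTR. Reagent: EC15 oxytocin agonist. Dosing: single dose, 3.0 µM nominal final compound concentration. Timing: compound 6 min at room temperature before oxytocin, 100 s read. Signal: kinetic Fluo-8 calcium fluorescence. Controls: oxytocin EC15 low and EC100 high.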
# V1aR counter = agonists of human V1a receptor, primary screen, counter-screen for OXTR agonist project, fluorescence, CHO-V1R cells. Vasopressin V1a receptor (Homo sapiens), P37288. Fluo-8 calcium fluorescence, agonist mode; 0% DMSO, 100% 3 nM vasopressin. activation, % at 3 µM. 320,000 tested, 0.25% active;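 active = activation above the mean activation of all tested compounds plus 3 SD, per screening run, cut at about 20% in these data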;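 also: signal is peak over basal fluorescence ratio across a 100 second FLIPR read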
# OX1R antag-2 = OX1R (HCRTR1) antagonists, primary screen, fluorescence, CHO/OX1R cells, Fluo-8 calcium, orexin A; Orexin/Hypocretin receptor type 1 (Homo sapiens), O43613; Fluo-8 calcium fluorescence; inhibition, % at 5 µM; 330,000 tested, 0.43% active; AID 434989, 2010;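 active = inhibition above its plate's threshold, mean inhibition of all tested compounds on the plate plus 3 SD, cut at about 37% in these data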
# CHO parental Ca = ATP-evoked calcium signal inhibitors, parental CHO, primary screen, counter-screen for OX1R antagonist project, cell-based, fluorescence, Fluo-8 calcium dye | parental CHO-K1, ATP-induced calcium, Fluo-8 fluorescence | inhibition, % at 5.6 µM | 330,000 tested, 0.63% active;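 active = inhibition above that plate's mean sample inhibition plus 3 SD, cut at about 26% in these data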
#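 Material – parental CHO cells · Reagent – ATP stimulus · Compound – single nominal dose of 5.6 µM per compound · Detection – Fluo-8 fluorescence · Read-out basis – percent inhibition of calcium signal · Controls – ATP-challenged DMSO wells low, unchallenged DMSO wells high · Repeats – no replicates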
# Numbers stand for hits; i = inactive; nt = no result shown. A selection: hits, their analogues and other compounds. The true share with any hit is near 2.6%.
SMILES,OX1R antag-1,OXTR agonist,OXTR potentiator,V1aR counter,OX1R antag-2,CHO parental Ca
CCOC(=O)C1=CNS(=O)(=O)NC1c1ccccc1 (centres undefined),i,nt,nt,nt,i,i
Cc1cc(C)c(NC(=O)C2CCCN2CCOC(=O)c2ccccc2)c(C)c1 (centres undefined),73.2,i,i,i,i,i
CCOc1ccc(C(=O)Nc2ccc(N3CCN(C(C)=O)CC3)cc2)cc1[N+](=O)[O-],i,i,i,i,i,i
Cn1c(=O)oc2cc(S(=O)(=O)N3CCC(C(=O)NCCc4ccccc4)CC3)ccc21,i,i,i,i,i,41
CCC(=O)CN(Cc1cc(OC)ccc1OC)S(=O)(=O)c1ccccc1Br,i,nt,nt,nt,i,i
COc1ccc(NC(=O)Cn2nnc(-c3ccccc3NS(=O)(=O)c3ccc(OC)cc3)n2)cc1,i,i,i,i,i,39
O=C(Cc1ccccc1)NC(=S)Nc1ccc(OC(F)F)cc1,i,i,i,i,i,i
Nc1nonc1C(=O)NCCN=Cc1ccccc1O,i,i,i,i,i,i
CCOc1ccc(S(=O)(=O)N2CCN(C(=O)c3cc4ccccc4o3)CC2)cc1,i,i,i,i,i,i
Cc1cc(NC(=O)COC(=O)C2CCC(=O)N2)c([N+](=O)[O-])cc1C (centres undefined),61,i,i,i,i,i
C/C(Cn1nnc([N+](=O)[O-])n1)=N\NC(=O)c1ccccc1Cl,42,i,i,i,i,i
O=C(NC1CCCC1)C1CCCN1S(=O)(=O)c1cccc2cccnc12 (centres undefined),i,i,i,i,i,i
Cc1ccc(-c2nc(NC(=O)CSc3nnnn3-c3ccccc3)ns2)cc1,i,i,i,i,i,i
COc1ccc(N=C2SC(CC(=O)Nc3ccccc3)C(=O)N2CCc2ccccn2)cc1 (centres undefined),69.2,i,i,i,i,i
Cc1noc(C)c1CSCC(=O)Nc1nc2c(F)cc(F)cc2s1,i,i,i,i,i,i
COc1ccc(N=Nc2ccc(O)c3ncccc23)cc1,i,i,i,i,i,51
CC(C)=CCC[C@](C)(O)C1CC[C@]2(C)C1[C@H](O)CC1[C@@]3(C)CC[C@H](O[C@@H]4O[C@H](CO)[C@@H](O)[C@H](O)[C@H]4O[C@@H]4O[C@H](CO)[C@@H](O)[C@H](O)[C@H]4O)C(C)(C)C3CC[C@]12C (some centres undefined),i,70.1,i,38.1,i,i
C=CCN1C(=O)c2ccc(C(=O)N(CCC)CC(=O)Nc3ccccc3C)cc2C1=O,i,i,i,i,i,i
Cc1cc(C)n(CCc2nc(-c3cc4ccccc4o3)cs2)n1,i,i,i,i,54.9,37.6
CC(=O)c1c(C)[nH]c(C(=O)OCc2ccccc2)c1C,i,i,i,i,i,i
Cc1ccc2c(cnn2C(=O)CCC(=O)NC2CCCCC2)c1,i,i,i,i,i,i
CC1(C)CC(NC(=O)c2ccc(-c3ccc([N+](=O)[O-])cc3)o2)CC(C)(C)N1,i,i,i,i,i,i
O=C(Nc1ccc(-c2nc3cccnc3s2)cc1)c1ccco1,i,i,i,i,i,i
Cc1ccc(S(=O)(=O)N2[C@@H](c3ccc(Cl)cc3)C(C(=O)O)=CC[C@H]2c2ccc3c(c2)OCO3)cc1,i,i,i,i,i,i
CN(CC(=O)NCCc1ccc(S(N)(=O)=O)cc1)S(=O)(=O)c1cccc2nsnc12,59,i,i,i,i,i
SMILES,OX1R antag-1,OXTR agonist,OXTR potentiator,V1aR counter,OX1R antag-2,CHO parental Ca
Cc1cc(C)n2nc(SCC(=O)NC(=O)c3ccccc3Cl)nc2n1,i,i,i,i,i,i
Cc1ccc(S(=O)(=O)N2CCCCC2)cc1NC(=O)COC(=O)C1=COCCO1,i,i,i,i,i,i
NC(=O)CC[C@H](NC(=O)c1ccc(F)cc1)C(=O)N1CCN(Cc2ccc3c(c2)OCO3)CC1,i,i,i,i,i,i
C/C(CCCO)=N/Nc1ccc([N+](=O)[O-])cc1[N+](=O)[O-],43.9,i,i,i,i,i
O=C(NCCc1ccccc1)C(=O)NCC1CCCN1S(=O)(=O)c1ccccc1 (centres undefined),42,i,i,i,i,i
COC(=O)[C@]1(CC(C)C)N[C@H](c2ccc(-c3cccc(Cl)c3)cc2)[C@@H]2C(=O)N(C)C(=O)[C@@H]21,i,i,i,i,i,i
COc1cccc(C(=O)O/N=C2\CCS(=O)(=O)c3sccc32)c1,i,i,i,i,i,i
Cc1cc(C(C#N)c2cccc(Cl)c2)n2ncnc2n1 (centres undefined),76,i,i,i,i,i
Cn1c(=O)c([N+](=O)[O-])c(NCc2ccc3c(c2)OCO3)c2ccccc21,i,i,i,i,i,i
c1ccc2oc(CCc3nc4ccccc4o3)nc2c1,i,i,i,i,i,i
O=C(Nc1ccc(Cl)c(C(F)(F)F)c1)NC1CC2CCCC(C1)N2Cc1ccccc1 (centres undefined),i,i,i,i,i,37
Cc1c(C(=O)Nc2ccc3c(c2)OCCO3)sc2nc(-c3ccccc3)cn12,66,i,i,i,68,46
Cn1cc(S(=O)(=O)N2CCc3ccccc32)cc1C(=O)NC(C)(C)C,i,i,i,i,i,33
Cc1ccc(C)c(NC(=O)c2cc(-c3cc(C)ccc3O)n[nH]2)c1,i,i,i,i,i,32
CCN(CC)C(c1ccc(C)cc1)c1nnnn1C1CCCCC1 (centres undefined),i,i,i,i,i,26.3
CCN(CCN(C)C)C(=O)c1ccc2c(c1NCCO)C(=O)c1ccccc1C2=O,75,i,i,i,i,i
Cc1ccc(-n2c(-c3ccc(Br)cc3)c[n+]3c2CCc2ccc4cccnc4c2-3)cc1,i,i,i,i,90,84
COc1ccc(C(=O)NNC(=O)c2cc3cccc(OC)c3oc2=O)cc1,50,i,i,i,i,i
O=C(CCN1C(=O)c2ccccc2C1=O)OCN1C(=O)c2ccccc2C1=O,i,i,i,i,i,i
COc1ccc(N=Cc2[nH]c3ccccc3c2O)cc1,i,i,i,i,i,i
COc1ccc(OC)c(NC(=S)NC(=O)c2ccc(Br)o2)c1,i,i,i,i,i,i
COc1ccc(N(CC(=O)NCCC2=CCCCC2)S(=O)(=O)c2ccccc2)c(OC)c1,61.9,i,i,i,i,i
